From ChEMBL document CHEMBL4261538, “Synthesis and molecular docking studies of xanthone attached amino acids as potential antimicrobial and anti-inflammatory agents” (Medchemcomm, 2017)
In brackets after ≈: the same amount, converted by molar mass.

Key:
Erythrocyte = assay: Anti-inflammatory activity in human RBC assessed as inhibition of hypotonic solution-induced hemolysis after 10 mins by spectrophotometric method; assay type: functional, cell-based
Summary of the method: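 Human blood (heparinized) washed with 0.9% saline, packed cells made into a 40% v/v stock in isotonic phosphate buffer (154 mM NaCl, 10 mM sodium phosphate, pH 7.4). Stock RBC mixed with hypotonic buffer (50 mM NaCl, 10 mM phosphate, pH 7.4) plus sample at 20–100 µg mL⁻¹.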

Staphylococcus aureus [1] = assay: Antibacterial activity against Staphylococcus aureus at 100 ug/ml incubated for 24 hrs by agar well diffusion method; assay type: functional; settings: read-out: DIZ
Summary of the method: (§1)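 Bacteria grown in nutrient broth at 37 °C for 24 h, then subcultured at room temperature. Compounds dissolved in DMSO at 5 mg mL⁻¹ and 5–20 µL added to 6 mm wells, giving 25, 50, 75, 100 µg per well. Gentamicin was the positive control and DMSO the negative control. Plates held at 37 °C for 24 h, then inhibition zone diameter (mm) measured. Values are means of three determinations.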

Aspergillus niger [2] = assay: Antifungal activity against Aspergillus niger at 100 ug/ml incubated for 48 hrs by agar well diffusion method; assay type: functional; settings: read-out: DIZ
Summary of the method: (§2)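 Compounds dissolved in DMSO at 5 mg mL⁻¹ and 5–20 µL added to 6 mm wells, giving 25, 50, 75, 100 µg per well. Bavistin was the positive control and DMSO the negative control. Plates incubated at 28 °C for 48 h, then inhibition zone diameter (mm) measured. Values are means of three determinations.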

Candida albicans [3] = assay: Antifungal activity against Candida albicans at 50 ug/ml incubated for 48 hrs by agar well diffusion method; assay type: functional; settings: read-out: DIZ; summary of the method: as §2
Bacillus subtilis [4] = assay: Antibacterial activity against Bacillus subtilis at 100 ug/ml incubated for 24 hrs by agar well diffusion method; assay type: functional; settings: read-out: DIZ; summary of the method: as §1
Klebsiella pneumoniae [5] = assay: Antibacterial activity against Klebsiella pneumoniae at 50 ug/ml incubated for 24 hrs by agar well diffusion method; assay type: functional; settings: read-out: DIZ; summary of the method: as §1
Aspergillus niger [6] = assay: Antifungal activity against Aspergillus niger at 75 ug/ml incubated for 48 hrs by agar well diffusion method; assay type: functional; settings: read-out: DIZ; summary of the method: as §2
Candida albicans [7] = assay: Antifungal activity against Candida albicans at 25 ug/ml incubated for 48 hrs by agar well diffusion method; assay type: functional; settings: read-out: DIZ; summary of the method: as §2
Staphylococcus aureus [8] = assay: Antibacterial activity against Staphylococcus aureus incubated for 24 hrs by microdilution method; assay type: functional
Escherichia coli [9] = assay: Antibacterial activity against Escherichia coli at 75 ug/ml incubated for 24 hrs by agar well diffusion method; assay type: functional; settings: read-out: DIZ; summary of the method: as §1
Fusarium oxysporum [10] = assay: Antifungal activity against Fusarium oxysporum at 25 ug/ml incubated for 48 hrs by agar well diffusion method; assay type: functional; settings: read-out: DIZ; summary of the method: as §2
Staphylococcus aureus [11] = assay: Antibacterial activity against Staphylococcus aureus at 25 ug/ml incubated for 24 hrs by agar well diffusion method; assay type: functional; settings: read-out: DIZ; summary of the method: as §1
Candida albicans [12] = assay: Antifungal activity against Candida albicans at 100 ug/ml incubated for 48 hrs by agar well diffusion method; assay type: functional; settings: read-out: DIZ; summary of the method: as §2
Candida albicans [13] = assay: Antifungal activity against Candida albicans at 75 ug/ml incubated for 48 hrs by agar well diffusion method; assay type: functional; settings: read-out: DIZ; summary of the method: as §2
Bacillus subtilis [14] = assay: Antibacterial activity against Bacillus subtilis incubated for 24 hrs by microdilution method; assay type: functional
Bacillus subtilis [15] = assay: Antibacterial activity against Bacillus subtilis at 50 ug/ml incubated for 24 hrs by agar well diffusion method; assay type: functional; settings: read-out: DIZ; summary of the method: as §1
Escherichia coli [16] = assay: Antibacterial activity against Escherichia coli at 50 ug/ml incubated for 24 hrs by agar well diffusion method; assay type: functional; settings: read-out: DIZ; summary of the method: as §1
Staphylococcus aureus [17] = assay: Induction of cell membrane damage in Staphylococcus aureus assessed as cell content leakage at MIC by spectrophotometric method; assay type: functional, organism-based; settings: TDE = time-dependent effect
Summary of the method: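 Log-phase S. aureus inoculated into 0.1% sterile peptone water, with an untreated control, and held at 37 °C for 0, 30, 60 and 120 min. 1 mL of broth centrifuged and supernatant OD read at 260 nm to measure released DNA. Run in triplicate, repeated three times.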

Aspergillus niger [18] = assay: Antifungal activity against Aspergillus niger at 25 ug/ml incubated for 48 hrs by agar well diffusion method; assay type: functional; settings: read-out: DIZ; summary of the method: as §2
Aspergillus niger [19] = assay: Antifungal activity against Aspergillus niger at 50 ug/ml incubated for 48 hrs by agar well diffusion method; assay type: functional; settings: read-out: DIZ; summary of the method: as §2
Klebsiella pneumoniae [20] = assay: Antibacterial activity against Klebsiella pneumoniae at 25 ug/ml incubated for 24 hrs by agar well diffusion method; assay type: functional; settings: read-out: DIZ; summary of the method: as §1
Klebsiella pneumoniae [21] = assay: Antibacterial activity against Klebsiella pneumoniae incubated for 24 hrs by microdilution method; assay type: functional
Candida albicans [22] = assay: Antifungal activity against Candida albicans incubated for 48 to 72 hrs by microdilution method; assay type: functional
Summary of the method: (§3)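 Sabouraud agar plates inoculated with fungal suspension at 10⁵ CFU mL⁻¹ plus serially diluted compounds and bavistin reference, both in DMSO. Incubated at 25 °C for 48–72 h. MIC is the lowest concentration completely inhibiting growth. Values are means of three determinations.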

Klebsiella pneumoniae [23] = assay: Antibacterial activity against Klebsiella pneumoniae at 75 ug/ml incubated for 24 hrs by agar well diffusion method; assay type: functional; settings: read-out: DIZ; summary of the method: as §1
Staphylococcus aureus [24] = assay: Antibacterial activity against Staphylococcus aureus at 50 ug/ml incubated for 24 hrs by agar well diffusion method; assay type: functional; settings: read-out: DIZ; summary of the method: as §1
Fusarium oxysporum [25] = assay: Antifungal activity against Fusarium oxysporum at 75 ug/ml incubated for 48 hrs by agar well diffusion method; assay type: functional; settings: read-out: DIZ; summary of the method: as §2
Escherichia coli [26] = assay: Antibacterial activity against Escherichia coli at 25 ug/ml incubated for 24 hrs by agar well diffusion method; assay type: functional; settings: read-out: DIZ; summary of the method: as §1
Escherichia coli [27] = assay: Antibacterial activity against Escherichia coli incubated for 24 hrs by microdilution method; assay type: functional
Bacillus subtilis [28] = assay: Antibacterial activity against Bacillus subtilis at 75 ug/ml incubated for 24 hrs by agar well diffusion method; assay type: functional; settings: read-out: DIZ; summary of the method: as §1
Fusarium oxysporum [29] = assay: Antifungal activity against Fusarium oxysporum incubated for 48 to 72 hrs by microdilution method; assay type: functional; summary of the method: as §3
Bacillus subtilis [30] = assay: Antibacterial activity against Bacillus subtilis at 25 ug/ml incubated for 24 hrs by agar well diffusion method; assay type: functional; settings: read-out: DIZ; summary of the method: as §1
Staphylococcus aureus [31] = assay: Antibacterial activity against Staphylococcus aureus at 75 ug/ml incubated for 24 hrs by agar well diffusion method; assay type: functional; settings: read-out: DIZ; summary of the method: as §1
Aspergillus niger [32] = assay: Antifungal activity against Aspergillus niger incubated for 48 to 72 hrs by microdilution method; assay type: functional; summary of the method: as §3
Fusarium oxysporum [33] = assay: Antifungal activity against Fusarium oxysporum at 50 ug/ml incubated for 48 hrs by agar well diffusion method; assay type: functional; settings: read-out: DIZ; summary of the method: as §2
Fusarium oxysporum [34] = assay: Antifungal activity against Fusarium oxysporum at 100 ug/ml incubated for 48 hrs by agar well diffusion method; assay type: functional; settings: read-out: DIZ; summary of the method: as §2
Klebsiella pneumoniae [35] = assay: Antibacterial activity against Klebsiella pneumoniae at 100 ug/ml incubated for 24 hrs by agar well diffusion method; assay type: functional; settings: read-out: DIZ; summary of the method: as §1
Escherichia coli [36] = assay: Antibacterial activity against Escherichia coli at 100 ug/ml incubated for 24 hrs by agar well diffusion method; assay type: functional; settings: read-out: DIZ; summary of the method: as §1

Compound `CC(C)(C)OC(=O)N[C@@H](Cc1ccccc1)C(=O)Oc1ccc2c(=O)c3ccccc3oc2c1` has an IC50 (Erythrocyte) of 38 µg/mL (≈ 82.7 µM), a zone of inhibition at 100 µg/mL (Staphylococcus aureus [1]) of 34 mm and a zone of inhibition at 100 µg/mL (Aspergillus niger [2]) of 40 mm. For the same compound, the zone of inhibition at 50 µg/mL (Candida albicans [3]) was 27 mm, the zone of inhibition at 100 µg/mL (Bacillus subtilis [4]) was 36 mm and the zone of inhibition at 50 µg/mL (Klebsiella pneumoniae [5]) was 27 mm. The zone of inhibition at 75 µg/mL (Aspergillus niger [6]) was 35 mm, the zone of inhibition at 25 µg/mL (Candida albicans [7]) was 22 mm and the MIC (Staphylococcus aureus [8]) was 25 µg/mL (≈ 54.4 µM). It also gave a zone of inhibition at 75 µg/mL (Escherichia coli [9]) of 32 mm, a zone of inhibition at 25 µg/mL (Fusarium oxysporum [10]) of 14 mm and a zone of inhibition at 25 µg/mL (Staphylococcus aureus [11]) of 18 mm. The zone of inhibition at 100 µg/mL (Candida albicans [12]) was 38 mm, the zone of inhibition at 75 µg/mL (Candida albicans [13]) was 32 mm and the MIC (Bacillus subtilis [14]) was 26 µg/mL (≈ 56.6 µM). For the same compound, the zone of inhibition at 50 µg/mL (Bacillus subtilis [15]) was 26 mm, the zone of inhibition at 50 µg/mL (Escherichia coli [16]) was 25 mm and the Activity (Staphylococcus aureus [17]) was “Tde”. It also gave a zone of inhibition at 25 µg/mL (Aspergillus niger [18]) of 17 mm, a zone of inhibition at 50 µg/mL (Aspergillus niger [19]) of 28 mm and a zone of inhibition at 25 µg/mL (Klebsiella pneumoniae [20]) of 20 mm. It also gave an MIC (Klebsiella pneumoniae [21]) of 26 µg/mL (≈ 56.6 µM), an MIC (Candida albicans [22]) of 30 µg/mL (≈ 65.3 µM) and a zone of inhibition at 75 µg/mL (Klebsiella pneumoniae [23]) of 33 mm. The zone of inhibition at 50 µg/mL (Staphylococcus aureus [24]) was 25 mm, the zone of inhibition at 75 µg/mL (Fusarium oxysporum [25]) was 27 mm and the zone of inhibition at 25 µg/mL (Escherichia coli [26]) was 16 mm. For the same compound, the MIC (Escherichia coli [27]) was 22 µg/mL (≈ 47.9 µM), the zone of inhibition at 75 µg/mL (Bacillus subtilis [28]) was 33 mm and the MIC (Fusarium oxysporum [29]) was 27 µg/mL (≈ 58.8 µM). The zone of inhibition at 25 µg/mL (Bacillus subtilis [30]) was 17 mm, the zone of inhibition at 75 µg/mL (Staphylococcus aureus [31]) was 31 mm and the MIC (Aspergillus niger [32]) was 28 µg/mL (≈ 60.9 µM). The zone of inhibition at 50 µg/mL (Fusarium oxysporum [33]) was 22 mm, the zone of inhibition at 100 µg/mL (Fusarium oxysporum [34]) was 32 mm and the zone of inhibition at 100 µg/mL (Klebsiella pneumoniae [35]) was 37 mm. The zone of inhibition at 100 µg/mL (Escherichia coli [36]) was 34 mm.
